In ChEMBL document CHEMBL1944524, “Synthesis and structure-activity relationship of 5-pyridazin-3-one phenoxypiperidines as potent, selective histamine H(3) receptor inverse agonists” (Bioorg Med Chem Lett, 2012):
pEC50, pIC50, pKi: −log10 of the molar value. One block for each compound: values may come before it. Active and inactive are the calls of the source. The rule behind the calls is not given here.

Legend:
[1] = Half life in rat at 1 mg/kg, iv; assay type: ADME, organism-based; design: dose 1 mg/kg, route intravenous; details: in vivo
Outline: (§1)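 Rat PK study, dosed 1 mg/kg iv plus 10 or 5 mg/kg po. iv vehicle 3% DMSO, 30% solutol, 67% phosphate buffered saline; oral vehicle 50% Tween 80, 40% propylene carbonate, 10% propylene glycol.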

Rattus norvegicus [2] = test: Inhibition of RAMH-induced water drinking in ip dosed rat dipsogenia model; assay type: functional
Outline: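 Rat dipsogenia model: water drinking induced by H3 agonist R-alpha-methylhistamine; test article given ip beforehand; inhibition of drinking measured and ED50 (mg/kg) derived.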

[3] = Plasma protein binding in dog; assay type: ADME, cell-free, Canis lupus familiaris; details: read-out: PPB (converted)
Outline: (§2)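 In vitro binding to plasma proteins of rat, dog and human; percent bound.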

[4] = Half life in dog liver microsomes; assay type: ADME, Canis lupus familiaris, Microsome
Outline: (§3)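 Stability in liver microsomes from rat, dog or human; half-life (min) determined.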

[5] = molecular target: Voltage-gated inwardly rectifying potassium channel KCNH2 (Homo sapiens, UniProt Q12809); test: Inhibition of human ERG by patch clamp assay
[6] = molecular target: Histamine H1 receptor (Homo sapiens) (UniProt P35367); test: Inhibition of human histamine H1 receptor at 10 uM
Outline: (§4)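 Selectivity screen against human H1, H2 and H4 receptors; percent inhibition at 10 µM.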

[7] = Genotoxicity against mouse lymphocytes by micronuclei test in the absence of rat liver S9 fraction; assay type: toxicity, cell-based; details: lymphocyte
[8] = Genotoxicity against mouse lymphocytes by micronuclei test in the presence of rat liver S9 fraction; assay type: toxicity, Lymphocyte
[9] = Cmax in rat at 10 mg/kg, po; assay type: ADME, organism-based; design: dose 10 mg/kg, route oral; details: in vivo; outline: as §1
[10] = Aqueous solubility of the compound at pH 7.4; assay type: physicochemical; details: buffer
Outline: (§5)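 Water solubility measured at pH 2 and at pH 7.4, in […].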

[11] = Plasma protein binding in rat; assay type: ADME, cell-free; details: read-out: PPB (converted); outline: as §2
Salmonella typhimurium [12] = test: Genotoxicity against Salmonella Typhimurium TA98 by Ames test in the presence of rat liver S9 fraction; assay type: toxicity, organism-based; details: salmonella enterica subsp. enterica serovar typhimurium
[13] = Apparent permeability of the compound across human Caco2 cells; assay type: ADME, cell-based; details: Caco-2
Outline: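 Caco-2 monolayer permeability; apparent permeability (Papp, cm/s) reported.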

Salmonella typhimurium [14] = test: Genotoxicity against Salmonella Typhimurium TA98 by Ames test in the absence of rat liver S9 fraction; assay type: toxicity, organism-based; details: salmonella enterica subsp. enterica serovar typhimurium
[15] = molecular target: Histamine H4 receptor (Homo sapiens) (UniProt Q9H3N8); test: Inhibition of human histamine H4 receptor at 10 uM; outline: as §4
[16] = Plasma protein binding in human; assay type: ADME, cell-free; details: read-out: PPB (converted); outline: as §2
Salmonella typhimurium [17] = test: Genotoxicity against Salmonella Typhimurium TA100 by Ames test in the absence of rat liver S9 fraction; assay type: toxicity, organism-based; details: salmonella enterica subsp. enterica serovar typhimurium
Rattus norvegicus [18] = test: Wake promoting activity in Sprague-Dawley rat EEG/EMG sleep-wake model assessed as increase in wake time at 30 mg/kg, ip after 4 hrs relative to control; assay type: functional; details: route intraperitoneal
Outline: (§6)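 Male Sprague Dawley rats surgically implanted for chronic EEG and EMG recording; test agent given ip, vehicle group as control; n = 6-7/group. […] Mean + SEM; Dunnett's test versus vehicle.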

Histamine H3 receptor [19] = molecular target: T1, Histamine H3 receptor (Homo sapiens, UniProt Q9Y5N1); test: Inverse agonist activity at human histamine H3 histamine receptor by [35S]GTPgammaS binding assay; assay type: functional
Outline: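 Functional assay measuring [35S]GTPγS binding at the human H3 receptor. Inverse agonist potency is reported as an EC50.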

Salmonella typhimurium [20] = test: Genotoxicity against Salmonella Typhimurium TA100 by Ames test in the presence of rat liver S9 fraction; assay type: toxicity, organism-based; details: salmonella enterica subsp. enterica serovar typhimurium
[21] = Volume of distribution in rat at 1 mg/kg, iv; assay type: ADME, organism-based; design: dose 1 mg/kg, route intravenous; details: in vivo; outline: as §1
Rattus norvegicus [22] = test: Wake promoting activity in Sprague-Dawley rat EEG/EMG sleep-wake model assessed as maximum cumulative wake time at 30 mg/kg, ip up to 17 hrs; assay type: functional, organism-based; design: dose 30 mg/kg
Salmonella typhimurium [23] = test: Genotoxicity against Salmonella Typhimurium TA102 by Ames test in the absence of rat liver S9 fraction; assay type: toxicity, organism-based; details: salmonella enterica subsp. enterica serovar typhimurium
Rattus norvegicus [24] = test: Wake promoting activity in Sprague-Dawley rat EEG/EMG sleep-wake model assessed as slow-wave sleep onset time at 3 mg/kg, ip after 4 hrs (reference value: 34.9 +/- 5.1 mins); assay type: functional; details: route intraperitoneal; outline: as §6
[25] = Aqueous solubility of the compound at pH 2; assay type: physicochemical; details: buffer; outline: as §5
Salmonella typhimurium [26] = test: Genotoxicity against Salmonella Typhimurium TA1535 by Ames test in the presence of rat liver S9 fraction; assay type: toxicity, organism-based; details: salmonella enterica subsp. enterica serovar typhimurium
Rattus norvegicus [27] = test: Toxicity in Sprague-Dawley rat assessed as hypersomnolence at 1 to 30 mg/kg, ip after 4 hrs; assay type: organism-based; design: dose 1-30 mg/kg, route intraperitoneal; details: in vivo
Histamine H3 receptor [28] = molecular target: T1, Histamine H3 receptor; test: Displacement of [3H]N-alpha-methylhistamine from human histamine H3 receptor expressed in CHO cells; assay type: cell-based
Rattus norvegicus [29] = test: Wake promoting activity in Sprague-Dawley rat EEG/EMG sleep-wake model assessed as maximum cumulative wake time at 30 mg/kg, ip at 6 hrs; assay type: functional; details: route intraperitoneal
[30] = Inhibition of cytochrome P450; assay type: ADME
Outline: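 CYP inhibition assessed against 5 CYP isoforms; IC50 determined.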

Histamine H3 receptor [31] = molecular target: Histamine H3 receptor (Rattus norvegicus, UniProt Q9QYN8); test: Displacement of [3H]N-alpha-methylhistamine from rat histamine H3 receptor expressed in CHO cells; assay type: cell-based
Salmonella typhimurium [32] = test: Genotoxicity against Salmonella Typhimurium TA1535 by Ames test in the absence of rat liver S9 fraction; assay type: toxicity, organism-based; details: salmonella enterica subsp. enterica serovar typhimurium
Salmonella typhimurium [33] = test: Genotoxicity against Salmonella Typhimurium TA1537 by Ames test in the presence of rat liver S9 fraction; assay type: toxicity, organism-based; details: salmonella enterica subsp. enterica serovar typhimurium
[34] = Half life in human liver microsomes; assay type: ADME, Microsome; outline: as §3
Rattus norvegicus [35] = test: Wake promoting activity in Sprague-Dawley rat EEG/EMG sleep-wake model assessed as increase in wake time at 30 mg/kg, ip after 4 hrs; assay type: functional; details: route intraperitoneal
Outline: (§7)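 Male Sprague Dawley rats surgically implanted for chronic EEG/EMG recording; ip dosing during normal quiet period; cumulative wake time over 4 h post dose vs vehicle; n = 6-7/group, mean + SEM, Dunnett's test vs vehicle.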

[36] = Oral bioavailability in rat at 10 mg/kg; assay type: ADME, organism-based; details: in vivo; outline: as §1
[37] = Tmax in rat at 10 mg/kg, po; assay type: ADME, organism-based; design: dose 10 mg/kg, route oral; details: in vivo; outline: as §1
[38] = Inhibition of alpha-adrenergic receptor at 10 uM
Outline: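 Broad panel of 101 GPCRs, ion channels and enzymes; percent inhibition at 10 µM.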

Rattus norvegicus [39] = test: Wake promoting activity in Sprague-Dawley rat EEG/EMG sleep-wake model assessed as increase in wake time at 10 mg/kg, ip after 4 hrs; assay type: functional; details: route intraperitoneal; outline: as §7
[40] = Clearance in rat at 1 mg/kg, iv; assay type: ADME, organism-based; design: dose 1 mg/kg, route intravenous; details: in vivo; outline: as §1
Salmonella typhimurium [41] = test: Genotoxicity against Salmonella Typhimurium TA1537 by Ames test in the absence of rat liver S9 fraction; assay type: toxicity, organism-based; details: salmonella enterica subsp. enterica serovar typhimurium
[42] = Half life in rat liver microsomes; assay type: ADME, Microsome; outline: as §3
[43] = Ratio of drug level in brain to plasma in rat at 10 mg/kg, ip after 6 hrs; assay type: ADME, organism-based; design: dose 10 mg/kg, route intraperitoneal; details: read-out: BPR
Outline: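 Brain and plasma levels measured in rat 6 h after a 10 mg/kg ip dose; value is brain/plasma ratio.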

Salmonella typhimurium [44] = test: Genotoxicity against Salmonella Typhimurium TA102 by Ames test in the presence of rat liver S9 fraction; assay type: toxicity, organism-based; details: salmonella enterica subsp. enterica serovar typhimurium
[45] = AUC in rat at 10 mg/kg, po; assay type: ADME, organism-based; design: dose 10 mg/kg, route oral; details: plasma; outline: as §1
[46] = molecular target: Histamine H2 receptor (Homo sapiens) (UniProt P25021); test: Inhibition of human histamine H2 receptor at 10 uM; outline: as §4
Rattus norvegicus [47] = test: Wake promoting activity in Sprague-Dawley rat EEG/EMG sleep-wake model assessed as slow-wave sleep onset time at 1 mg/kg, ip after 4 hrs (reference value: 34.9 +/- 5.1 mins); assay type: functional; details: route intraperitoneal; outline: as §6

T1 sequence (Q9Y5N1 whole entry): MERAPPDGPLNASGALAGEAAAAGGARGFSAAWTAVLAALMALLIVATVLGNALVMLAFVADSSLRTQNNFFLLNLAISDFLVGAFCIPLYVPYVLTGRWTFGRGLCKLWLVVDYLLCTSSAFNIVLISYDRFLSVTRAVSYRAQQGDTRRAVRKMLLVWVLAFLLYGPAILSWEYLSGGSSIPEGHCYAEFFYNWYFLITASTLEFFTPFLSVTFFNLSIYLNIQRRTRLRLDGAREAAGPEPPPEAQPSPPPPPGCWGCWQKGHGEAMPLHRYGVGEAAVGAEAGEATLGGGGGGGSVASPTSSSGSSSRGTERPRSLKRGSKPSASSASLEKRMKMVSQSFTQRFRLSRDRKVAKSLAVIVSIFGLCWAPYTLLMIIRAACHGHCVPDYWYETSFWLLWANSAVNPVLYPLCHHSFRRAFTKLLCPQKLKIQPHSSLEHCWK
Chain of Histamine H3 receptor (Rattus norvegicus, UniProt Q9QYN8) (Q9QYN8 whole entry): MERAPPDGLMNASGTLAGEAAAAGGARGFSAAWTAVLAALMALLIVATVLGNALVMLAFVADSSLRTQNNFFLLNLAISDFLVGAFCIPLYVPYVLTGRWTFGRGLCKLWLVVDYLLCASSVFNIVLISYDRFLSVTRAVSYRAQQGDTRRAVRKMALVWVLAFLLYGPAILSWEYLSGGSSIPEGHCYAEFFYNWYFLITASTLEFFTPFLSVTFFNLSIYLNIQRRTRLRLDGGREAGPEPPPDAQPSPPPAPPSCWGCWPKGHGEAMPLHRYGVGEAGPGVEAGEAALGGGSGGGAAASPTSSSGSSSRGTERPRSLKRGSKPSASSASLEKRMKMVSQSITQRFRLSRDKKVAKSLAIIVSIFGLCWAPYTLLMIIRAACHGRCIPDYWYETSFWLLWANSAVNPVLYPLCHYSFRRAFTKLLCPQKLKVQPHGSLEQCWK
Chain of Histamine H1 receptor (Homo sapiens) (P35367 whole entry): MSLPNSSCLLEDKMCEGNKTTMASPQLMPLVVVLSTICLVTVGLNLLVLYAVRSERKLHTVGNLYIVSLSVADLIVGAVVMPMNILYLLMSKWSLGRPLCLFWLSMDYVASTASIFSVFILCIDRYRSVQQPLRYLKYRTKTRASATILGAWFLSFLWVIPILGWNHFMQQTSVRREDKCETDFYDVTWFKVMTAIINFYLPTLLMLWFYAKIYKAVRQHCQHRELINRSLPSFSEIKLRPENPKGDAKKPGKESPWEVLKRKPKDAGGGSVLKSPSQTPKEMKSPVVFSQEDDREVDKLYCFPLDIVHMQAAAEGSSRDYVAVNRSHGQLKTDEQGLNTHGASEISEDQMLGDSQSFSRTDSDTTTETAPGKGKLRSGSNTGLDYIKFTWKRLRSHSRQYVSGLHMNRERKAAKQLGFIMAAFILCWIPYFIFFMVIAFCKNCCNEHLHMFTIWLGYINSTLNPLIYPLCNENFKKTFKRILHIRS
Chain of Histamine H2 receptor (Homo sapiens) (P25021 whole entry): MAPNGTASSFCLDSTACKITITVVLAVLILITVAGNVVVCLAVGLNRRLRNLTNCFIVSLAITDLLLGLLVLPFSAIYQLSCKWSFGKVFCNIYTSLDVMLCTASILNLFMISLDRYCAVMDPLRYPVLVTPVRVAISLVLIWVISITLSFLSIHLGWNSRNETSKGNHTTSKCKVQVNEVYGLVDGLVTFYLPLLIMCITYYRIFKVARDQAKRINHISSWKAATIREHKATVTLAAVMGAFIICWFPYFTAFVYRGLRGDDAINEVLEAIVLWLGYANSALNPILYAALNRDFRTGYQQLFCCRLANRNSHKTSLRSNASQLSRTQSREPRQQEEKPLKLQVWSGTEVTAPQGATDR
Chain of Voltage-gated inwardly rectifying potassium channel KCNH2 (Q12809 whole entry): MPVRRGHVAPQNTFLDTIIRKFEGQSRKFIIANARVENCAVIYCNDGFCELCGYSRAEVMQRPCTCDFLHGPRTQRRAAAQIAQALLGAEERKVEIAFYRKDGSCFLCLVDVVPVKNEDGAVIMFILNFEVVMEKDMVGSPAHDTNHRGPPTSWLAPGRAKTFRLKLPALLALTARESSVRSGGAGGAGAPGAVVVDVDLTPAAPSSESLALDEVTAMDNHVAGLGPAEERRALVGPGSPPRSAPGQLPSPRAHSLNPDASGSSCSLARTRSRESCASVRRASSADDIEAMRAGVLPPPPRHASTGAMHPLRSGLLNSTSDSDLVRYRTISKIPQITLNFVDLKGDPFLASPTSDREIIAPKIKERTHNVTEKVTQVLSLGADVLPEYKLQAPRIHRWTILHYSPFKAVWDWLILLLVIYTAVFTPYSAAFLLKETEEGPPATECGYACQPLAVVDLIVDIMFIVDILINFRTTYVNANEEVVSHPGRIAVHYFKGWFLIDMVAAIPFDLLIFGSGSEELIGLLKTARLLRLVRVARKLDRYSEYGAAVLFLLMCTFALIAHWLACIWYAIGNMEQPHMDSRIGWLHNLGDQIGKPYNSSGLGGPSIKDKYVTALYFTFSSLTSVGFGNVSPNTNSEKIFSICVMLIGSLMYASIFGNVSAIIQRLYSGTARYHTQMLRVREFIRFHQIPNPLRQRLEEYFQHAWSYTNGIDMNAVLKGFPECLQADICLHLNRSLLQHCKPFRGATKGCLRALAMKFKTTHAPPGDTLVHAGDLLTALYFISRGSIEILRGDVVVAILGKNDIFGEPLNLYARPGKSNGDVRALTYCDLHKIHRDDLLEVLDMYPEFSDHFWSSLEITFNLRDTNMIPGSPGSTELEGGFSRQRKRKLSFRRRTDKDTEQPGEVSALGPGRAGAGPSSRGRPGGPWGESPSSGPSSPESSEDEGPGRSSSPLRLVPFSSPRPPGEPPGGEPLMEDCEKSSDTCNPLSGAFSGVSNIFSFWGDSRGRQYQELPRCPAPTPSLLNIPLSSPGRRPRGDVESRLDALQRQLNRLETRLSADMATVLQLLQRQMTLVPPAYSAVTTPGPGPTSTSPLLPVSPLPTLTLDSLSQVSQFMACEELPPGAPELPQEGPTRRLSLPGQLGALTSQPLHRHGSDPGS

half-life [1]: 90 min
fraction unbound [3]: 0.57
half-life [4]: > 40 min
inhibition [6]: < 20%
Cmax [9]: 673 ng/mL
solubility [10]: > 140 µg/mL
fraction unbound [11]: 0.46
Papp [13]: 14.9 ×10⁻⁶ cm/s
inhibition [15]: < 20%
fraction unbound [16]: 0.42
pEC50 (Histamine H3 receptor [19]): 8.96
Vd [21]: 3.4 L/kg
solubility [25]: > 140 µg/mL
pKi (Histamine H3 receptor [28]): 8.30
pIC50 [30]: < 4.52
pKi (Histamine H3 receptor [31]): 8.22
half-life [34]: > 40 min
bioavailability [36]: 68%
Tmax [37]: 1 h
inhibition [38]: > 50%
clearance [40]: 25 mL/min/kg
half-life [42]: > 40 min
Kp at 6 h [43]: 2.3
AUC [45]: 4870 ng·h/mL
inhibition [46]: < 20%
Structure (SMILES): Cc1n[nH]c(=O)cc1-c1ccc(OC2CCN(C3CCC3)CC2)cc1
ED50 (Rattus norvegicus [2]): 0.02 mg/kg
pIC50 [5]: 5.15
Activity [7]: Non-toxic
Activity [8]: Non-toxic
Activity (Salmonella typhimurium [12]): Non-toxic
Activity (Salmonella typhimurium [14]): Non-toxic
Activity (Salmonella typhimurium [17]): Non-toxic
Activity (Rattus norvegicus [18]): 178%
Activity (Salmonella typhimurium [20]): Non-toxic
Activity (Rattus norvegicus [22]): Active
Activity (Salmonella typhimurium [23]): Non-toxic
Time (Rattus norvegicus [24]): 45 min
Activity (Salmonella typhimurium [26]): Non-toxic
Activity (Rattus norvegicus [27]): Non-toxic
Time (Rattus norvegicus [29]): 163 min
Activity (Salmonella typhimurium [32]): Non-toxic
Activity (Salmonella typhimurium [33]): Non-toxic
Time (Rattus norvegicus [35]): 226 min
Time (Rattus norvegicus [39]): 167 min
Activity (Salmonella typhimurium [41]): Non-toxic
Activity (Salmonella typhimurium [44]): Non-toxic
Time (Rattus norvegicus [47]): 35.3 min

pKi (Histamine H3 receptor [28]): 7.85
pKi (Histamine H3 receptor [31]): 7.70
Structure (SMILES): O=c1cc(-c2ccc(OC3CCN(C4CCC4)CC3)nc2)cn[nH]1
